Source: ChEMBL document CHEMBL3616402, “A novel series of indazole-/indole-based glucagon receptor antagonists” (Bioorg Med Chem Lett, 2015)

Columns and labels:
Glucagon receptor [1] = biological target: T1, Glucagon receptor (Homo sapiens, UniProt P47871); test: Antagonist activity against human glucagon receptor expressed in CHO cells assessed as reduction in glucagon-induced cAMP production; format: functional, cell-based
Glucagon receptor [2] = biological target: T1, Glucagon receptor; test: Displacement of [125I]glucagon from human glucagon receptor expressed in CHO cell membranes
Method in brief: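 Binding: displacement of [125I]glucagon from human GCGR in membranes prepared from a CHO cell line stably expressing hGCGR; IC50 reported in nM.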

[3] = Plasma clearance in Wistar rat at 0.5 mg/kg, iv or 2 mg/kg, po; format: ADME, organism-based
Method in brief: (§1)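 Wistar rats given 0.5 mg/kg iv and 2 mg/kg po; plasma concentration–time profiles used to derive plasma clearance, steady-state volume of distribution, half-life and dose-normalized AUC (µM·h·kg/mg).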

[4] = biological target: T2, Gastric inhibitory polypeptide receptor (Homo sapiens, UniProt P48546); test: Antagonist activity against human glucose dependent insulinotropic peptide receptor by cAMP accumulation assay; format: functional
T2 sequence (P48546 whole entry): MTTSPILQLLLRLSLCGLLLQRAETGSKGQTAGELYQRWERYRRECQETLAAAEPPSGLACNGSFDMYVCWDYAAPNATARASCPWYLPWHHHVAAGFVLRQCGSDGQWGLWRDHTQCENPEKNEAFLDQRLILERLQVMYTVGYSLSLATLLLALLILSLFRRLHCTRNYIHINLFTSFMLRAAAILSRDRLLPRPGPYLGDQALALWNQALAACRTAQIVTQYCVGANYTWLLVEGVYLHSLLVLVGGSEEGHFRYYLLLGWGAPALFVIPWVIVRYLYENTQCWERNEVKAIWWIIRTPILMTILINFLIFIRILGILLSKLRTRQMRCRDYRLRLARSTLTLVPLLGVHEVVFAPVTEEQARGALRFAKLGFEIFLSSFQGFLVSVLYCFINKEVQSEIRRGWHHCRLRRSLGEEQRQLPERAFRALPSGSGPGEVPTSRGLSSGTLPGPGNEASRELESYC
Method in brief: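 Selectivity counter-screen: cAMP production measured in CHO cells expressing human GIPR; IC50 (potency) determined.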

[5] = Volume of distribution at steady state in Wistar rat at 0.5 mg/kg, iv or 2 mg/kg, po; format: ADME, organism-based; conditions: in vivo, read-out: Vdss; method in brief: as §1
Rattus norvegicus = test: Dose normalized AUC in Wistar rat at 0.5 mg/kg, iv or 2 mg/kg, po; format: ADME, organism-based; conditions: in vivo; method in brief: as §1
Homo sapiens = species: Homo sapiens; test: Selectivity index, ratio of IC50 for human glucose dependent insulinotropic peptide receptor to IC50 for human glucagon receptor
[6] = Half life in Wistar rat at 0.5 mg/kg, iv or 2 mg/kg, po; format: ADME, organism-based; conditions: in vivo; method in brief: as §1
[7] = Oral bio availability in Wistar rat 2 mg/kg; format: ADME, organism-based; conditions: in vivo
Method in brief: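 Oral bioavailability from Wistar rats dosed 2 mg/kg po with 0.5 mg/kg iv reference dose; F (%) from plasma exposure.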

T1 sequence (P47871 whole entry): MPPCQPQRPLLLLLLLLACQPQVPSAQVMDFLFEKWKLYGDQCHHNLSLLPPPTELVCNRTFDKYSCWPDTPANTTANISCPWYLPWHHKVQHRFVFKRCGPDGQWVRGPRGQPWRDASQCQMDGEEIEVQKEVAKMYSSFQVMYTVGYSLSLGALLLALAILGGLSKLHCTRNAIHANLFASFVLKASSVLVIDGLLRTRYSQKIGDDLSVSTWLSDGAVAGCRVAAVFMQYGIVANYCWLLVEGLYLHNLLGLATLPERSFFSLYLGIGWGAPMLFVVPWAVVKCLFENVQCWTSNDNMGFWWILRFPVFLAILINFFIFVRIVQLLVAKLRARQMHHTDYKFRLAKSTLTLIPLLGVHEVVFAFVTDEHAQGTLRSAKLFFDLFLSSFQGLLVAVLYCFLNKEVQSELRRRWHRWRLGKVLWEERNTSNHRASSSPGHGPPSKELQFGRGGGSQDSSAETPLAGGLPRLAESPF

| SMILES | IC50 (Glucagon receptor [1]) [µM] | IC50 (Glucagon receptor [2]) [µM] | further results |
| --- | --- | --- | --- |
| CCCC(c1ccc(C(=O)NCCC(=O)O)cc1)n1nc(-c2cc(C(F)(F)F)ccc2OC)c2cccc(-c3ccc(OC)cc3)c21 (centres undefined) | 2.7 | 1.7 |  |
| COc1ccc(C(F)(F)F)cc1-c1nn(Cc2ccc(C(=O)NCCC(=O)O)cc2)c2cc(-c3ccc(C)cc3)ccc12 | 0.14 | 0.039 |  |
| CCCCC(c1ccc(C(=O)NCCC(=O)O)cc1)n1nc(-c2cc(C(F)(F)F)ccc2OC)c2ccc(-c3ccc(OC)c(F)c3)cc21 (centres undefined) | 0.018 | 0.0015 |  |
| CCCC(c1ccc(C(=O)NCCC(=O)O)cc1)n1nc(-c2cc(C(F)(F)F)ccc2OC)c2ccc(-c3ccc(OC)cc3)cc21 (centres undefined) | 0.011 | 0.004 |  |
| COc1ccc(C(F)(F)F)cc1-c1nn(C(c2ccc(C(=O)NCCC(=O)O)cc2)C(C)C)c2cc(-c3ccc(C)cc3)ccc12 (centres undefined) | 0.069 | 0.004 |  |
| CC(c1ccc(C(=O)NCCC(=O)O)cc1)n1nc(-c2cc(Cl)ccc2C(N)=O)c2ccc(-c3ccc(OC(F)(F)F)cc3)cc21 (centres undefined) | 0.22 | 0.002 |  |
| COc1ccc(Cl)cc1-c1nn(C(C)c2ccc(C(=O)NCCC(=O)O)cc2)c2cc(-c3ccc(OC(F)(F)F)cc3)ccc12 (centres undefined) | 0.036 | 0.003 |  |
| CCCCC(c1ccc(C(=O)NCCC(=O)O)cc1)n1nc(-c2cc(C(F)(F)F)ccc2OC)c2ccc(-c3ccc(C(F)(F)F)cc3)cc21 (centres undefined) | 0.014 | 0.0016 |  |
| CCCC(c1ccc(C(=O)NCCC(=O)O)cc1)n1nc(-c2cc(C(F)(F)F)ccc2OC)c2cc(-c3ccc(C)cc3)ccc21 (centres undefined) | 0.017 | 0.007 |  |
| CC(c1ccc(C(=O)NCCC(=O)O)cc1)n1nc(-c2cc(F)c(F)c(F)c2)c2ccc(-c3ccc(OC(F)(F)F)cc3)cc21 (centres undefined) | 0.02 | 0.006 |  |
| CC(c1ccc(C(=O)NCCC(=O)O)cc1)n1nc(-c2cc(F)ccc2Cl)c2ccc(-c3ccc(OC(F)(F)F)cc3)cc21 (centres undefined) | 0.14 | 0.01 |  |
| COc1cc(F)c(F)cc1-c1nn(C(C)c2ccc(C(=O)NCCC(=O)O)cc2)c2cc(-c3ccc(OC(F)(F)F)cc3)ccc12 (centres undefined) | 0.037 | 0.004 |  |
| CCCC(c1ccc(C(=O)NCCC(=O)O)cc1)n1nc(-c2cc(C(F)(F)F)ccc2OC)c2cccc(-c3ccc(C)cc3)c21 (centres undefined) | 3.8 | 0.78 |  |
| COc1ncccc1-c1nn(C(C)c2ccc(C(=O)NCCC(=O)O)cc2)c2cc(-c3ccc(OC(F)(F)F)cc3)ccc12 (centres undefined) | 0.077 | 0.072 |  |
| CC(c1ccc(C(=O)NCCC(=O)O)cc1)n1nc(-c2cc(F)cc(F)c2F)c2ccc(-c3ccc(OC(F)(F)F)cc3)cc21 (centres undefined) | 0.052 | 0.007 |  |
| CCCCC(c1ccc(C(=O)NCCC(=O)O)cc1)n1nc(-c2cc(C(F)(F)F)ccc2OC)c2ccc(-c3ccc(SC)cc3)cc21 (centres undefined) | 0.009 | 0.0015 |  |
| CCCCC(c1ccc(C(=O)NCCC(=O)O)cc1)n1nc(-c2cc(C(F)(F)F)ccc2OC)c2ccc(-c3ccccc3)cc21 (centres undefined) | 0.018 | 0.003 |  |
| COc1ccncc1-c1nn(C(C)c2ccc(C(=O)NCCC(=O)O)cc2)c2cc(-c3ccc(OC(F)(F)F)cc3)ccc12 (centres undefined) | 0.76 | 0.11 |  |
| COc1ccc(-c2nn(C(C)c3ccc(C(=O)NCCC(=O)O)cc3)c3cc(-c4ccc(OC(F)(F)F)cc4)ccc23)cn1 (centres undefined) | 0.065 | 0.026 |  |
| CCCC(c1ccc(C(=O)NCCC(=O)O)cc1)n1nc(-c2cc(C(F)(F)F)ccc2OC)c2cc(-c3ccc(OC)cc3)ccc21 (centres undefined) | 0.026 | 0.01 |  |
| CC(c1ccc(C(=O)NCCC(=O)O)cc1)n1nc(-c2cc(C(F)(F)F)ccc2F)c2ccc(-c3ccc(OC(F)(F)F)cc3)cc21 (centres undefined) | 0.12 | 0.005 |  |
| CCCCC(c1ccc(C(=O)NCCC(=O)O)cc1)n1nc(-c2cc(C(F)(F)F)ccc2OC)c2ccc(-c3ccc(C)s3)cc21 (centres undefined) | 0.018 | 0.004 |  |

| SMILES | IC50 (Glucagon receptor [1]) [µM] | IC50 (Glucagon receptor [2]) [µM] | further results |
| --- | --- | --- | --- |
| COc1nccc(-c2nn(C(C)c3ccc(C(=O)NCCC(=O)O)cc3)c3cc(-c4ccc(OC(F)(F)F)cc4)ccc23)n1 (centres undefined) | 0.084 | 0.035 |  |
| CC(c1ccc(C(=O)NCCC(=O)O)cc1)n1nc(-c2ccc(Cl)c(F)c2)c2ccc(-c3ccc(OC(F)(F)F)cc3)cc21 (centres undefined) | 0.044 | 0.004 |  |
| CCCC(c1ccc(C(=O)NCCC(=O)O)cc1)n1cc(-c2cc(C(F)(F)F)ccc2OC)c2ccc(-c3ccc(C)cc3)cc21 (racemic) | 0.048 | 0.004 |  |
| CC(c1ccc(C(=O)NCCC(=O)O)cc1)n1nc(-c2ccc(C(=O)N(C)C)cc2)c2ccc(-c3ccc(OC(F)(F)F)cc3)cc21 (centres undefined) | 0.21 | 0.04 |  |
| CCCCC(c1ccc(C(=O)NCCC(=O)O)cc1)n1nc(-c2cc(C(F)(F)F)ccc2OC)c2ccc(-c3ccc(OC)cc3Cl)cc21 (centres undefined) | 0.018 | 0.004 |  |
| CCCC(c1ccc(C(=O)NCCC(=O)O)cc1)n1nc(-c2cc(C(F)(F)F)ccc2OC)c2ccc(-c3ccc(C)cc3)cc21 (centres undefined) | 0.005 | 0.002 |  |
| COc1ccc(OC(F)(F)F)cc1-c1nn(C(C)c2ccc(C(=O)NCCC(=O)O)cc2)c2cc(-c3ccc(OC(F)(F)F)cc3)ccc12 (centres undefined) | 0.011 | 0.007 |  |
| CCCCC(c1ccc(C(=O)NCCC(=O)O)cc1)n1nc(-c2cc(C(F)(F)F)ccc2OC)c2ccc(-c3ccc(OC)cc3)cc21 (centres undefined) | 0.014 | 0.0019 | clearance [3]: 0.102 L/h/kg; IC50 [4]: 1.1 µM; Vd [5]: 0.67 L/kg; AUC/dose (Rattus norvegicus): 4 µM·kg·h/mg; Ratio IC50 (Homo sapiens): 79; half-life [6]: 6.4 h; bioavailability [7]: 27% |
| CCCC(c1ccc(C(=O)NCCC(=O)O)cc1)n1cc(-c2cc(C(F)(F)F)ccc2OC)c2ccc(-c3ccc(OC(F)(F)F)cc3)nc21 (centres undefined) | 0.36 | 0.012 |  |
| CCCCC(c1ccc(C(=O)NCCC(=O)O)cc1)n1nc(-c2cc(C(F)(F)F)ccc2OC)c2ccc(-c3ccc(OC(F)(F)F)cc3)cc21 (centres undefined) | 0.008 | 0.0008 | clearance [3]: 0.45 L/h/kg; IC50 [4]: 0.75 µM; Vd [5]: 0.72 L/kg; AUC/dose (Rattus norvegicus): 0.3 µM·kg·h/mg; Ratio IC50 (Homo sapiens): 94; half-life [6]: 4.7 h; bioavailability [7]: 9% |
| CC(c1ccc(C(=O)NCCC(=O)O)cc1)n1nc(-c2cc(Cl)cc(C(F)(F)F)c2)c2ccc(-c3ccc(OC(F)(F)F)cc3)cc21 (centres undefined) | 0.056 | 0.003 |  |
| CCC(c1ccc(C(=O)NCCC(=O)O)cc1)n1nc(-c2cc(C(F)(F)F)ccc2OC)c2ccc(-c3ccc(C)cc3)cc21 (centres undefined) | 0.021 | 0.004 |  |
| CC(c1ccc(C(=O)NCCC(=O)O)cc1)n1nc(-c2ccc(Cl)cc2Cl)c2ccc(-c3ccc(OC(F)(F)F)cc3)cc21 (centres undefined) | 0.041 | 0.008 |  |
| CC(c1ccc(C(=O)NCCC(=O)O)cc1)n1nc(-c2ccc(C#N)cc2)c2ccc(-c3ccc(OC(F)(F)F)cc3)cc21 (centres undefined) | 0.043 | 0.015 |  |
| CCCC(c1ccc(C(=O)NCCC(=O)O)cc1)n1nc(-c2cc(C(F)(F)F)ccc2OC)c2ccc(-c3ccc(OC(F)(F)F)cc3)cc21 (centres undefined) | 0.0056 | 0.001 | clearance [3]: 0.132 L/h/kg; IC50 [4]: 1.4 µM; Vd [5]: 1.3 L/kg; AUC/dose (Rattus norvegicus): 2 µM·kg·h/mg; Ratio IC50 (Homo sapiens): 250; half-life [6]: 9.7 h; bioavailability [7]: 19% |
| CCCCC(c1ccc(C(=O)NCCC(=O)O)cc1)n1nc(-c2cc(C(F)(F)F)ccc2OC)c2ccc(-c3ccc(C)cc3)cc21 (centres undefined) | 0.0066 | 0.0026 | clearance [3]: 0.234 L/h/kg; IC50 [4]: 1 µM; Vd [5]: 1 L/kg; AUC/dose (Rattus norvegicus): 1.2 µM·kg·h/mg; Ratio IC50 (Homo sapiens): 150; half-life [6]: 4 h; bioavailability [7]: 17% |
| CCCC(c1ccc(C(=O)NCCC(=O)O)cc1)n1cc(-c2cc(C(F)(F)F)ccc2OC)c2ccc(-c3ccc(OC)cc3)cc21 (racemic) | 0.13 | 0.008 |  |
| COc1cncc(-c2nn(C(C)c3ccc(C(=O)NCCC(=O)O)cc3)c3cc(-c4ccc(OC(F)(F)F)cc4)ccc23)c1 (centres undefined) | 0.1 | 0.05 |  |
| CCCCC(c1ccc(C(=O)NCCC(=O)O)cc1)n1nc(-c2cc(C(F)(F)F)ccc2OC)c2ccc(-c3cc(F)c(F)c(F)c3)cc21 (centres undefined) | 0.026 | 0.0035 |  |
| CCCCC(c1ccc(C(=O)NCCC(=O)O)cc1)n1nc(-c2cc(C(F)(F)F)ccc2OC)c2ccc(-c3ccc(OC)nc3)cc21 (centres undefined) | 0.024 | 0.0034 |  |
| CCCCC(c1ccc(C(=O)NCCC(=O)O)cc1)n1nc(-c2cc(C(F)(F)F)ccc2OC)c2ccc(-c3cc(F)cc(Cl)c3)cc21 (centres undefined) | 0.046 | 0.007 |  |
